Results from ChEMBL document CHEMBL1287751, “Development of a sphingosine kinase 1 specific small-molecule inhibitor” (Bioorg Med Chem Lett, 2010).
Blank lines part the entries; values can stand above or below the molecule they belong to. The source made the active and inactive calls. The rule behind the calls is not given here.

How the values were obtained:
Sphingosine kinase 1 [1] = molecular target: T1, Sphingosine kinase 1 (Homo sapiens, UniProt Q9NYA1); assay: Inhibition of His6x-tagged recombinant sphingosine kinase 1 expressed in HEK293 cells at 10.7 uM; type: cell-based
Outline: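 Affinity-purified His6X-tagged SphK1, recombinantly overexpressed in HEK293 cells. Substrate was 25 µM D-erythro-sphingosine in SKAAB buffer, without BSA conjugation or Triton X-100 micelles. Compounds screened at 10.7 µM, with DMSO controls at ≤5% of reaction volume. Reported as % inhibition, averages of two separate experiments.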

BXPC-3 = assay: Cytotoxicity against human BxPC3 cells after 48 hrs by sulforhodamine B assay; type: functional, cell-based; details: BXPC-3, 48 h
[2] = Cytotoxicity against human NCI/ADR cells after 48 hrs by sulforhodamine B assay; type: functional, cell-based; details: NCI/ADR-RES
Sphingosine kinase 1 [3] = molecular target: T1, Sphingosine kinase 1; assay: Competitive inhibition of recombinant sphingosine kinase 1 using D-erythro-sphingosine as substrate by Lineweaver-Burke plot analysis
Outline: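 Recombinant His6X-tagged SphK1, affinity purified from HEK293 overexpression, assayed with varying D-erythro-sphingosine concentrations, with inhibitor absent or at 10 and 17 µM. Sph delivered in SKAAB buffer without BSA conjugation or Triton X-100 micelles. DMSO ≤5% of reaction. Ki and mechanism from linear regression.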

[4] = Cytotoxicity against human U87MG cells after 48 hrs by sulforhodamine B assay; type: functional, cell-based, U-87MG ATCC; details: U-87 MG
Sphingosine kinase 1 [5] = molecular target: T1, Sphingosine kinase 1; assay: Inhibition of sphingosine kinase 1 in human A549 cells assessed as reduction in sphingosine-1-phosphate cellular level at 1 uM after 48 hrs by thin layer chromatography relative to control; type: cell-based
Outline: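 A549 cells treated with 1 µM compound for 48 h. SphK activity assays were run on whole-cell lysates, lipids were separated by thin layer chromatography, and S1P was compared with DMSO-treated controls.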

HL-60 [6] = assay: Cytotoxicity against VCR-resistance human HL60 cells after 48 hrs by sulforhodamine B assay; type: functional, cell-based; details: HL-60, 48 h
MCF7 [7] = assay: Cytotoxicity against human tamoxifen-resistant MCF7 cells after 48 hrs by sulforhodamine B assay; type: functional, cell-based; details: MCF7, 48 h
PANC-1 = assay: Cytotoxicity against human PANC1 cells after 48 hrs by sulforhodamine B assay; type: functional, cell-based; details: PANC-1, 48 h
Sphingosine kinase 1 [8] = molecular target: T1, Sphingosine kinase 1; assay: Non-competitive inhibition of recombinant sphingosine kinase 1 using ATP as substrate by Lineweaver-Burke plot analysis
HL-60 [9] = assay: Cytotoxicity against human HL60 cells after 48 hrs by sulforhodamine B assay; type: functional, cell-based; details: HL-60, 48 h
SH-SY5Y = assay: Cytotoxicity against human SH-SY5Y cells after 48 hrs by sulforhodamine B assay; type: functional, cell-based
[10] = molecular target: T2, Sphingosine kinase 2 (Homo sapiens) (UniProt Q9NRA0); assay: Inhibition of sphingosine kinase 2 up to 25 uM
T2 sequence (whole entry): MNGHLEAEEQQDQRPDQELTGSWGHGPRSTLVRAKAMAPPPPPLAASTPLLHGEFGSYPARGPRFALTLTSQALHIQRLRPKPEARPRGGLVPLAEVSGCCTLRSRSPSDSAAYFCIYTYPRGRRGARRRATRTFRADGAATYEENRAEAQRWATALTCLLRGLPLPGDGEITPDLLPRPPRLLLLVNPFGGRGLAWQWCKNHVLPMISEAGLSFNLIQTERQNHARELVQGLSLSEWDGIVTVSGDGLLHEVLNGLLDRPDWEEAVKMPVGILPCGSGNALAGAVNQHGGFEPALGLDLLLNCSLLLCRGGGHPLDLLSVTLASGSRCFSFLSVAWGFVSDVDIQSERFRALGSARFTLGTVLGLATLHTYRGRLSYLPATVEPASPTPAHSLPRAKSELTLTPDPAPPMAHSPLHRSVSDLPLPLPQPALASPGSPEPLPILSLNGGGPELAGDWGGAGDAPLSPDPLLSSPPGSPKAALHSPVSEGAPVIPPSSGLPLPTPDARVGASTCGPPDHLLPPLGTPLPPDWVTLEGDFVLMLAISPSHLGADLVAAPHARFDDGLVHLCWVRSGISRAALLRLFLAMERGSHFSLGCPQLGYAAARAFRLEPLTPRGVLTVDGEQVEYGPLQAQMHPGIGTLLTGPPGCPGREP
Outline: (§1)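 SphK2 activity assay in SKAAB buffer supplemented with 1 M KCl. Substrate was D-erythro-sphingosine delivered without BSA or Triton X-100. DMSO ≤5% of reaction volume.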

U-251 = assay: Cytotoxicity against human U251 cells after 48 hrs by sulforhodamine B assay; type: functional, cell-based; details: U-251, 48 h
MIA PaCa-2 = assay: Cytotoxicity against human MIAPaCa2 cells after 48 hrs by sulforhodamine B assay; type: functional, cell-based; details: MIA PaCa-2, 48 h
A549 = assay: Ratio of compound cytotoxicity at 1 uM to SKI-I cytotoxicity for human A549 cells
NCI-H460 = assay: Cytotoxicity against human H460 cells after 48 hrs by sulforhodamine B assay; type: functional, cell-based; details: NCI-H460, 48 h
MCF7 [11] = assay: Cytotoxicity against human MCF7 cells after 48 hrs by sulforhodamine B assay; type: functional, cell-based; details: MCF7, 48 h
[12] = Cytotoxicity against human KG1a cells after 48 hrs by sulforhodamine B assay; type: functional, cell-based; details: KG-1a
[13] = Cytotoxicity against human Kusami-3 cells after 48 hrs by sulforhodamine B assay; type: functional, cell-based; details: Kusami-3, 48 h
NCI-H226 = assay: Cytotoxicity against human NCI-H226 cells after 48 hrs by sulforhodamine B assay; type: functional, cell-based; details: NCI-H226, 48 h
[14] = molecular target: T2, Sphingosine kinase 2 (Homo sapiens); assay: Inhibition of sphingosine kinase 2; outline: as §1

T1 sequence (Q9NYA1 whole entry): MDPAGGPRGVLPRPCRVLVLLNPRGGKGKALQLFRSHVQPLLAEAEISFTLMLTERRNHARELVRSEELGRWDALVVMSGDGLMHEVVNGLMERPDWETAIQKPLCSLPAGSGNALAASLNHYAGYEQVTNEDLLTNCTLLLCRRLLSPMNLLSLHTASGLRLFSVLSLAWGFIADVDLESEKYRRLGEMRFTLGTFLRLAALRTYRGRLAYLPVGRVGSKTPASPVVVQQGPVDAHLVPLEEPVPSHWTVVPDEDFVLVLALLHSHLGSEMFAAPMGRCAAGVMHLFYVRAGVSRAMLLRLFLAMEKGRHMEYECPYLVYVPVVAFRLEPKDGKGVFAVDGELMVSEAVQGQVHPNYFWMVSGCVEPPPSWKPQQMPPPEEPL

inhibition (Sphingosine kinase 1 [1]): 44.5%
Structure (SMILES): COc1ccc(-c2cc(C(=O)N/N=C/c3ccc(OC)c(OC)c3)[nH]n2)cc1

inhibition (Sphingosine kinase 1 [1]): 52.5%
Structure (SMILES): COc1ccc(-c2cc(C(=O)N/N=C/c3ccc4ccccc4c3)[nH]n2)cc1

inhibition (Sphingosine kinase 1 [1]): 27.4%
Structure (SMILES): COc1ccc(-c2cc(C(=O)N/N=C/c3ccc(F)cc3)[nH]n2)cc1

inhibition (Sphingosine kinase 1 [1]): 33.5%
Structure (SMILES): COc1ccc(-c2cc(C(=O)N/N=C/c3ccccc3O)[nH]n2)cc1

inhibition (Sphingosine kinase 1 [1]): 38%
Structure (SMILES): CCN(CC)c1ccc(/C=N/NC(=O)c2cc(-c3ccc(OC)cc3)n[nH]2)cc1

inhibition (Sphingosine kinase 1 [1]): 12.5%
Structure (SMILES): COc1ccc(-c2cc(C(=O)N/N=C/c3cc(O)cc(O)c3)[nH]n2)cc1

inhibition (Sphingosine kinase 1 [1]): 28%
Structure (SMILES): O=C(N/N=C/c1ccc(O)cc1)c1cc(-c2ccc3ccccc3c2)n[nH]1

inhibition (Sphingosine kinase 1 [1]): 14.3%
Structure (SMILES): COc1ccc(-c2cc(C(=O)N/N=C/c3ccc(O)cc3)[nH]n2)cc1

inhibition (Sphingosine kinase 1 [1]): 15.5%
Structure (SMILES): COc1ccc(-c2cc(C(=O)N/N=C/c3cccc(O)c3)[nH]n2)cc1

inhibition (Sphingosine kinase 1 [1]): 15.3%
Structure (SMILES): COc1ccc(-c2cc(C(=O)N/N=C/c3ccc(C(C)C)cc3)[nH]n2)cc1

inhibition (Sphingosine kinase 1 [1]): 30.8%
Structure (SMILES): COc1ccc(-c2cc(C(=O)N/N=C/c3ccc(O)cc3O)[nH]n2)cc1

Second part, the molecule before the results:

Structure (SMILES): O=C(N/N=C/c1cccc(O)c1)c1cc(-c2ccc3ccccc3c2)n[nH]1
inhibition (Sphingosine kinase 1 [1]): 25.1%

Structure (SMILES): Cc1ccc(-c2cc(C(=O)N/N=C/c3ccccc3O)[nH]n2)cc1
inhibition (Sphingosine kinase 1 [1]): 9.8%

Structure (SMILES): O=C(N/N=C/c1ccccc1O)c1cc(-c2ccccc2)n[nH]1
inhibition (Sphingosine kinase 1 [1]): 11.9%

Structure (SMILES): COc1ccc(/C(C)=N/NC(=O)c2cc(-c3ccc(C)cc3)n[nH]2)cc1OC
inhibition (Sphingosine kinase 1 [1]): 21.8%

Structure (SMILES): COc1ccc(-c2cc(C(=O)N/N=C(\C)c3ccc(OC)c(OC)c3)[nH]n2)cc1
IC50 (BXPC-3): 200 nM
IC50 [2]: 1500 nM
Ki (Sphingosine kinase 1 [3]): 1330 nM
IC50 [4]: 600 nM
inhibition (Sphingosine kinase 1 [5]): Active
IC50 (HL-60 [6]): 200 nM
IC50 (MCF7 [7]): 1800 nM
IC50 (PANC-1): 100 nM
inhibition (Sphingosine kinase 1 [8]): Active
IC50 (HL-60 [9]): 200 nM
IC50 (SH-SY5Y): 300 nM
inhibition [10]: inactive
inhibition (Sphingosine kinase 1 [1]): 59.6%
IC50 (U-251): 500 nM
IC50 (MIA PaCa-2): 100 nM
cytotoxicity ratio (A549): 1.37
IC50 (NCI-H460): 300 nM
IC50 (MCF7 [11]): 1300 nM
IC50 [12]: 500 nM
IC50 [13]: 200 nM
IC50 (NCI-H226): 300 nM

Structure (SMILES): COc1ccc(-c2cc(C(=O)N/N=C(\C)c3ccc(Cl)cc3)[nH]n2)cc1
inhibition (Sphingosine kinase 1 [1]): 46.8%

Structure (SMILES): O=C(N/N=C/c1c(O)ccc2ccccc12)c1cc(-c2ccc3ccccc3c2)n[nH]1
Ki (Sphingosine kinase 1 [3]): 1060 nM
inhibition (Sphingosine kinase 1 [5]): Active
inhibition [14]: Dose-dependent effect

Structure (SMILES): O=C(N/N=C/c1ccc(O)cc1O)c1cc(-c2ccc3ccccc3c2)n[nH]1
inhibition (Sphingosine kinase 1 [1]): 39.5%

Structure (SMILES): O=C(N/N=C/c1ccccc1O)c1cc(-c2ccc3ccccc3c2)n[nH]1
inhibition (Sphingosine kinase 1 [1]): 59.3%
